Measured values pooled from the literature.
Lines come from different studies, so protocols differ.

Oc1c(-n2ccnn2)cnn1-c1cc(N2CCOCC2)ncn1
half-life (male rat, plasma; intravenous, 5 mg/kg): 3.1 h

N#Cc1[nH]nnc1-c1cccc(OCc2cc(C(F)(F)F)ccc2C(F)(F)F)c1
half-life (male Sprague-Dawley rat, plasma; oral, 10 mg/kg): 3.9 h

C[C@H](Nc1ncnc2[nH]cnc12)c1cc2cccc(Cl)c2c(=O)n1-c1ccccc1
half-life (male Wistar rat, plasma; oral, 25 mg/kg, single dose): 0.82 h

COc1ccc(C(C)=O)c(O)c1
half-life (male Sprague-Dawley rat, plasma; oral, 100 mg/kg): 3.37 h

N#Cc1ccc(Nc2nc(N)cc(Oc3c(F)cc(-c4ccc(C#N)cc4)cc3F)n2)cc1
half-life (Sprague-Dawley rat, plasma; intravenous, 1 mg/kg): 1.25 h

CCNC(=O)c1nc(-c2ccc3[nH]c(-c4nc(C)no4)cc3c2)c(C)[nH]1
half-life (Sprague-Dawley rat, plasma; intravenous, 1 mg/kg): 0.9 h

COc1cc2c3c(n(CCCN4CCOCC4)c(=O)c2cc1OC)-c1cc2c(cc1C3=O)OCO2
half-life (female Fischer 344 rat, plasma; intravenous, 24 mg/m², single dose): 4.6 h

O=C(Nc1ccc(C(F)(F)F)cc1F)N1CCC(Cc2cccc(Oc3ccc(C(F)(F)F)cn3)c2)CC1
half-life (male Sprague-Dawley rat, blood; oral, 1 mg/kg): 5.8 h

Cc1cnc(N2CC3(CCOCC3)C2)c(C(=O)Nc2ccc(C(=O)N3CCc4cc(C(=O)Nc5c(C)cccc5F)sc4-c4ccccc43)cc2)c1
half-life (rat, plasma; inhaled, 2.7 mg/kg, single dose): 3.4 h

O=C(Nc1cc(F)c(F)c(F)c1)c1ccc(F)c(S(=O)(=O)NCc2cccc(B(O)O)c2)c1
half-life (male Sprague-Dawley rat, plasma; intravenous, 2 mg/kg): 0.94 h

CNCc1cc(-c2ccccc2F)n(S(=O)(=O)c2cccnc2)c1
half-life (male Sprague-Dawley rat, plasma; oral, 10 mg/kg): 1 h

CCOC(=O)[C@@]12C[C@@H]1[C@@H](n1ccc3c(NC)nc(C#Cc4ccc(Cl)s4)nc31)[C@H](O)[C@@H]2O
half-life (male Sprague-Dawley rat, plasma; oral, 3 mg/kg): 1.55 h

COc1nc(-c2cc(C)c(N[C@@H](C)c3cc(F)cc(F)c3)nn2)ccc1-n1cnc(C)c1
half-life (male Sprague-Dawley rat, plasma; oral, 5 mg/kg, single dose): 2.2 h

N#Cc1[nH]nnc1-c1cccc(-c2cc(F)cc(C(F)(F)F)c2)c1
half-life (male Sprague-Dawley rat, plasma; oral, 10 mg/kg): 2.6 h

C#Cc1cccc(Nc2ncnc3cc(OCCOC)c(OCCOC)cc23)c1
half-life (male Sprague-Dawley rat, plasma; oral, 12 mg/kg, single dose): 2.25 h

COc1ccc2c(=O)n(C)c(-c3ccccc3)nc2c1
half-life (male Sprague-Dawley rat, plasma; oral, 10 mg/kg): 0.74 h

CCc1cc(OC)c2nccc(N3CCc4c(cc(Cn5ccnc5)cc4-c4cn(C)nc4C(F)(F)F)C3=O)c2c1
half-life (male Sprague-Dawley rat, plasma; oral, 50 mg/kg): 1.3 h

O=c1[nH]cc(F)c(=O)[nH]1
half-life (Sprague-Dawley rat, plasma; oral, 20 mg/kg): 1.81 h

COc1ccc2c(Cc3ccccc3F)c3n(c(=O)c2c1OC)CCc1cc2c(cc1-3)OCO2
half-life (rat, plasma; oral, 5 mg/kg): 17.8 h

Cc1c(-c2ccccc2)cccc1N1C(=O)c2cc(CN[C@H](C(=O)O)C(C)O)c(OCc3cccc(C#N)c3)cc2C1=O (stereo partly drawn)
half-life (Sprague-Dawley rat, plasma; oral, 50 mg/kg): 4.33 h

CCc1cc(C(=O)NC)c2nccc(N3CCc4c(cc(Cn5ccnc5)cc4-c4cn(C)nc4C(F)(F)F)C3=O)c2c1
half-life (male Sprague-Dawley rat, plasma; oral, 50 mg/kg, single dose): 3.8 h

COCCOC(=O)C1=C(C)NC(C)=C(C(=O)OC(C)C)C1c1cccc([N+](=O)[O-])c1 (stereo not drawn)
half-life (male Sprague-Dawley rat, plasma; intravenous, 3 mg/kg): 6.7 h

CCc1nc(C(N)=O)c(Nc2ccc(N3CCC(N4CCN(C)CC4)CC3)c(OC)c2)nc1NC1CCOCC1
half-life (male Sprague-Dawley rat, plasma; oral, 10 mg/kg): 14.3 h

Oc1c(Br)cc(Cl)c2cccnc12
half-life (Sprague-Dawley rat, plasma; oral, 20 mg/kg): 5.6 h
